# Screens: PubChem BioAssay, several laboratories
# Arr AP2 block: human beta-arrestin and AP2 interaction inhibition; FITC-arrestin peptide / GST-AP2 beads, flow cytometry; AP2 beta2 appendage carries R879A mutation; inhibition, % at 10 µM; actives 0.31% (n = 340,000); AID 504490;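 active means inhibition above a set limit, near 3 SD of compounds lacking own fluorescence, cut at about 54% in these data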;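 further: plate controls were DMSO wells for no effect and 5 µM unlabelled arrestin peptide for full effect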
#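 system = GST-tagged AP2 beta2-adaptin appendage (R879A) on 4 µm glutathione beads | reagent = FITC-labelled arrestin peptide probe, 50 nM final | schedule = compound with beads 12 min RT, then probe 1 h RT | signal = HyperCyt-sampled flow cytometry, FL1 channel, ex 488/em 535 nm | read-out = percent response from loss of bead-bound FITC fluorescence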
# NPR1 activator: GC-A (human) enzyme activation. P16066. HEK293 GC-A cells, cGMP TR-FRET, EC30 ANP; 0% at EC30 ANP, 100% saturating ANP. activation, % at 10 µM. actives 0.14% (n = 370,000). AID 1671463; in the data active means activation above about 40%
# GalR3 antag: blocks the human galanin receptor 3 | O60755 | HEK293 GalR3-CNG cAMP membrane potential fluorescence; galR3 body fused to GalR1 C-terminus | inhibition, % at 3 µM | actives 0.44% (n = 360,000) | AID 651719;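 active means inhibition above the screen-wide average plus 3 SD, cut at about 13% in these data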;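 further: forskolin and galanin both at EC90 stimulate the cells; cAMP rise reported by CNG channel membrane potential dye signal; 0% = forskolin plus galanin with DMSO and 100% = forskolin alone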
# Target sequence (O60755 1-299 limits assumed): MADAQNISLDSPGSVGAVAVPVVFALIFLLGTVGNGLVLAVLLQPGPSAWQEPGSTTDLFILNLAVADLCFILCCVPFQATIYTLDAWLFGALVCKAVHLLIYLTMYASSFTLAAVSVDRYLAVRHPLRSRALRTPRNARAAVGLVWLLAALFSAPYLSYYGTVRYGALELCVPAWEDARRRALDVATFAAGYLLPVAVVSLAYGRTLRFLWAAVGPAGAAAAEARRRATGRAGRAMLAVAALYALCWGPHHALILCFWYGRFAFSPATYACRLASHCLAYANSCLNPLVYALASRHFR
# NPR2 activator: GC-B (human) receptor activation | P20594 | actives 0.11% (n = 370,000) | activation, % at 10 µM | HEK293-GC-B cells, CNP EC30, cGMP TR-FRET; 0% at EC30 CNP, 100% saturating CNP | AID 1920062;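 active means activation at 10 µM reaching about 35% in either raw or pattern-adjusted values, limit read from the data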
# Numbers without * were called inactive; / = no result given. In the library only some 0.94% were active in any assay of this set; here they are far more common.
SMILES,Arr AP2 block,NPR1 activator,GalR3 antag,NPR2 activator
CCOC(=O)c1cnc(-n2nc(C)cc2C)nc1NC,26,-1,-5,2
COC(=O)Cc1cc(=O)n2[nH]c(C)c(-c3ccccc3)c2n1,-5,17,3,27
COc1ccccc1C(=O)NCCC(=O)N1CCN(C(=O)c2ccco2)CC1,-7,0,-4,5
COc1ccccc1Cn1nnc2c(=O)[nH]c(C3CCN(C(=O)c4ccc(F)cc4)CC3)nc21,2,-1,-4,5
Cc1ccc(Nc2nc(N)c([N+](=O)[O-])c(NCc3ccco3)n2)cc1,-9,41*,-7,18
C=CCNc1cccc2c1S(=O)(=O)N[C@H](C)CO2,/,-1,-5,4
CC1=C(C(=O)N2CCOCC2)C(c2ccc(Cl)cc2)NC(=S)N1 (centres undefined),-8,54*,0,61*
CCCC/C=C1/C(c2ccccc2)N(Cc2ccc(OC)cc2OC)C2=NC(c3ccccc3)CC(=O)N21 (centres undefined),/,-3,/,-5
Cc1csc(CNc2ncnc3ccc(-c4ccoc4)cc23)c1,6,36,-2,37*
Cc1ccc2sc(NC(=O)C3CC3)nc2c1C,-15,55*,-8,0
CCn1cc(C(=O)N[C@H](C(=O)O)C(C)C)c(=O)c2cc3c(cc21)OCO3,-11,4,-8,3
CCC(=O)Nc1c(C#N)c2nc3ccccc3nc2n1-c1ccccc1C,-9,-1,-3,-5
CCCCCCCCN1C(=O)[C@@H](CC(=O)NCCCOC)C[C@@]2(C(=O)OC)C1=C[C@H](COCc1ccccc1)O[C@@H]2C,/,-1,/,9
CC(=O)Nc1cc(-c2ccccc2Cl)cn2c(-c3ccc(S(C)(=O)=O)cc3)cnc12,/,17,-2,43*
COc1ccccc1-c1cc(NC(C)=O)c2ncc(-c3ccc(S(C)(=O)=O)cc3)n2c1,/,6,-7,9
Cc1cc(NS(=O)(=O)c2ccc(NC(=O)CSc3nnc(-c4ccccn4)n3-c3ccccc3)cc2)nc(C)n1,/,2,/,2
O=c1c(Cl)c(Cl)cnn1Cc1nnc(-c2ccc(Cl)cc2)o1,1,49*,-1,9
FC(F)(F)c1cc(C(F)(F)F)c2ccc(N3CCN(c4ccc(Cl)cc4)CC3)nc2n1,7,1,-1,6
c1ccc(CCNc2ncnc3ccccc23)cc1,-9,3,93*,6
Cc1cc(Nc2cccc(Cl)c2Cl)n2ncnc2n1,16,-1,-12,39*
C[C@H](CO)N1C[C@H](C)[C@@H](CN(C)C(=O)Nc2ccc(C(F)(F)F)cc2)Oc2ccc(NS(=O)(=O)c3ccccc3)cc2C1=O,-1,3,-5,82*
COc1ccccc1OCC(=O)N1CCN(c2ccccc2OC)CC1,-1,-4,2,0
Cn1c(OCc2ccco2)nc2c1c(=O)n(Cc1ccc(Cl)c(Cl)c1)c(=O)n2C,81*,/,/,/
COc1ccc(/C=C2/C(=O)N(c3c(F)c(F)c(F)c(F)c3F)N=C2C)cc1,10,46*,-6,24
CC1=C(C(=O)N2CCOCC2)C(c2ccc(C)cc2)NC(=S)N1 (centres undefined),-6,59*,-4,65*
SMILES,Arr AP2 block,NPR1 activator,GalR3 antag,NPR2 activator
Cc1ccc(CSc2nnc(-c3ccccc3)n2Cc2ccco2)cc1,/,-27,/,-23
Nc1nc(Nc2ccccc2)nc(NCc2ccco2)c1[N+](=O)[O-],40,47*,-10,11
CCOC(=O)[C@@]12CCCC3=C1N(CCC3)C(=O)[C@H]2CC(=O)N1CCOCC1,/,-2,/,0
Cc1cc(-c2n[nH]c(=S)n2N=Cc2cccc(OCc3ccccc3)c2)n[nH]1,/,0,/,-20
Cc1csc(SC(C)C(=O)Nc2ccc(Cl)cn2)n1 (centres undefined),10,-7,-5,-3
O=C(NCc1ccccc1)[C@H]1CCCN1C(=O)[C@H]1CCCN1C(=O)c1ccc(Cl)cc1,/,-1,-7,2
CCOC(=O)Cn1ccc(NC(=O)COc2ccc(F)cc2F)n1,-11,41*,-1,-3
CCOC(=O)Cc1cc(=O)n2[nH]c(C)c(-c3ccc(Cl)cc3)c2n1,-10,44*,-4,45*
CCNC(=S)N/N=C/c1cn(Cc2ccc(F)cc2)c2ccccc12,-16,35,-6,42*
